Data as given in ChEMBL document CHEMBL1629485, “Lead identification of conformationally restricted β-lactam type combretastatin analogues: synthesis, antiproliferative activity and tubulin targeting effects” (Eur J Med Chem, 2010).
pIC50: −log10 of the molar value.

What was measured:
MDA-MB-231 [1] = experiment: Antiproliferative activity against estrogen receptor deficient human MDA-MB-231 cells after 72 hrs by MTT assay; format: functional, cell-based; conditions: MDA-MB-231, 72 h
Outline: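 MCF-7 grown in Eagle's MEM with 10% FBS, 2 mM L-glutamine, penicillin/streptomycin and 1% non-essential amino acids; MDA-MB-231 grown in DMEM with 10% FBS, 2 mM L-glutamine and penicillin/streptomycin. Seeded at 2.5 × 10⁴ cells/mL, 24 h at 37 °C. Ethanol-stock compound, 1 nM–100 μM, 72 h, ethanol 1% v/v vehicle. MTT at 1 mg/mL final, 2 h dark, 37 °C, DMSO solubilised. Viability vs untreated control. IC50 is mean of three experiments in triplicate.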

MDA-MB-231 [2] = experiment: Cell cycle arrest in estrogen receptor deficient human MDA-MB-231 cells assessed as accumulation at S phase at 100 nM after 72 hrs using propidium iodide staining by flow cytometry relative to control; format: functional
Outline: (§1)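 MDA-MB-231 cells in DMEM with 10% FBS and 2 mM L-glutamine, seeded at 18 × 10⁴ cells/mL. Exposed to test agent at the stated final concentration, or to 1% (v/v) ethanol vehicle, for 24, 48 or 72 h. Harvested by scraping and centrifugation, then RNase A treatment and propidium iodide DNA staining for at least 30 min at 37 °C. 10,000 cells per sample read at 488 nm by flow cytometry; mean ± SD of three experiments.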

MDA-MB-231 [3] = experiment: Cell cycle arrest in estrogen receptor deficient human MDA-MB-231 cells assessed as accumulation at G1 phase at 10 uM after 24 hrs using propidium iodide staining by flow cytometry relative to control; format: functional; outline: as §1
MDA-MB-231 [4] = experiment: Cell cycle arrest in estrogen receptor deficient human MDA-MB-231 cells assessed as accumulation at S phase at 10 uM after 24 hrs using propidium iodide staining by flow cytometry relative to control; format: functional; outline: as §1
MDA-MB-231 [5] = experiment: Cell cycle arrest in estrogen receptor deficient human MDA-MB-231 cells assessed as accumulation at G2/M phase at 1 uM after 72 hrs using propidium iodide staining by flow cytometry relative to control; format: functional; outline: as §1
MDA-MB-231 [6] = experiment: Cell cycle arrest in estrogen receptor deficient human MDA-MB-231 cells assessed as appearance of polyploidy at 100 nM after 24 hrs using propidium iodide staining by flow cytometry relative to control; format: functional
Outline: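 MDA-MB-231 cells seeded at 18 × 10⁴ cells/mL and exposed to 1% (v/v) ethanol vehicle or compound at final concentrations (10 nM, 100 nM, 10 µM at all times; 1 µM also at 24 and 72 h). Cells harvested after 24, 48 or 72 h and treated with RNase A and propidium iodide for at least 30 min at 37 °C. 10,000 cells read at 488 nm by flow cytometry. Percent cells per phase reported, including polyploid; mean ± SD of three experiments.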

MDA-MB-231 [7] = experiment: Cell cycle arrest in estrogen receptor deficient human MDA-MB-231 cells assessed as accumulation at G2/M phase at 10 nM after 24 hrs using propidium iodide staining by flow cytometry relative to control; format: functional; outline: as §1
MDA-MB-231 [8] = experiment: Cell cycle arrest in estrogen receptor deficient human MDA-MB-231 cells assessed as accumulation at sub-G1 phase at 100 nM after 72 hrs using propidium iodide staining by flow cytometry relative to control; format: functional; outline: as §1
MDA-MB-231 [9] = experiment: Cell cycle arrest in estrogen receptor deficient human MDA-MB-231 cells assessed as accumulation at G1 phase at 100 nM after 72 hrs using propidium iodide staining by flow cytometry relative to control; format: functional; outline: as §1
MDA-MB-231 [10] = experiment: Cell cycle arrest in estrogen receptor deficient human MDA-MB-231 cells assessed as accumulation at G1 phase at 1 uM after 72 hrs using propidium iodide staining by flow cytometry relative to control; format: functional; outline: as §1
MDA-MB-231 [11] = experiment: Cell cycle arrest in estrogen receptor deficient human MDA-MB-231 cells assessed as appearance of polyploidy at 10 uM after 24 hrs using propidium iodide staining by flow cytometry relative to control; format: functional; outline: as §1
MDA-MB-231 [12] = experiment: Cell cycle arrest in estrogen receptor deficient human MDA-MB-231 cells assessed as appearance of polyploidy at 10 nM after 24 hrs using propidium iodide staining by flow cytometry relative to control; format: functional; outline: as §1
MDA-MB-231 [13] = experiment: Cell cycle arrest in estrogen receptor deficient human MDA-MB-231 cells assessed as accumulation at sub-G1 phase at 10 uM after 48 hrs using propidium iodide staining by flow cytometry relative to control; format: functional; outline: as §1
MDA-MB-231 [14] = experiment: Cell cycle arrest in estrogen receptor deficient human MDA-MB-231 cells assessed as appearance of polyploidy at 10 nM after 72 hrs using propidium iodide staining by flow cytometry relative to control; format: functional; outline: as §1
MDA-MB-231 [15] = experiment: Cell cycle arrest in estrogen receptor deficient human MDA-MB-231 cells assessed as accumulation at S phase at 1 uM after 24 hrs using propidium iodide staining by flow cytometry relative to control; format: functional; outline: as §1
MDA-MB-231 [16] = experiment: Cell cycle arrest in estrogen receptor deficient human MDA-MB-231 cells assessed as accumulation at G2/M phase at 10 uM after 48 hrs using propidium iodide staining by flow cytometry relative to control; format: functional; outline: as §1
MDA-MB-231 [17] = experiment: Cell cycle arrest in estrogen receptor deficient human MDA-MB-231 cells assessed as accumulation at S phase at 1 uM after 72 hrs using propidium iodide staining by flow cytometry relative to control; format: functional; outline: as §1
MDA-MB-231 [18] = experiment: Cell cycle arrest in estrogen receptor deficient human MDA-MB-231 cells assessed as accumulation at sub-G1 phase at 10 uM after 72 hrs using propidium iodide staining by flow cytometry relative to control; format: functional; outline: as §1
MDA-MB-231 [19] = experiment: Cell cycle arrest in estrogen receptor deficient human MDA-MB-231 cells assessed as accumulation at G2/M phase at 100 nM after 24 hrs using propidium iodide staining by flow cytometry relative to control; format: functional; outline: as §1
MCF7 = experiment: Cytotoxicity against human MCF7 cells expressing estrogen receptor assessed as LDH release at 10 uM; format: functional
Outline: (§2)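 After compound treatment, LDH was measured with a commercial LDH kit. Result is % cell lysis at 10 μM compound.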

MDA-MB-231 [20] = experiment: Cell cycle arrest in estrogen receptor deficient human MDA-MB-231 cells assessed as accumulation at S phase at 100 nM after 48 hrs using propidium iodide staining by flow cytometry relative to control; format: functional; outline: as §1
MDA-MB-231 [21] = experiment: Cell cycle arrest in estrogen receptor deficient human MDA-MB-231 cells assessed as appearance of polyploidy at 1 uM after 24 hrs using propidium iodide staining by flow cytometry relative to control; format: functional; outline: as §1
MDA-MB-231 [22] = experiment: Cell cycle arrest in estrogen receptor deficient human MDA-MB-231 cells assessed as accumulation at sub-G1 phase at 100 nM after 48 hrs using propidium iodide staining by flow cytometry relative to control; format: functional; outline: as §1
MDA-MB-231 [23] = experiment: Cell cycle arrest in estrogen receptor deficient human MDA-MB-231 cells assessed as accumulation at G1 phase at 100 nM after 24 hrs using propidium iodide staining by flow cytometry relative to control; format: functional; outline: as §1
MDA-MB-231 [24] = experiment: Cytotoxicity against estrogen receptor deficient human MDA-MB-231 cells assessed as LDH release at 10 uM; format: functional; outline: as §2
MDA-MB-231 [25] = experiment: Cell cycle arrest in estrogen receptor deficient human MDA-MB-231 cells assessed as accumulation at G2/M phase at 10 nM after 72 hrs using propidium iodide staining by flow cytometry relative to control; format: functional; outline: as §1
MDA-MB-231 [26] = experiment: Cell cycle arrest in estrogen receptor deficient human MDA-MB-231 cells assessed as accumulation at S phase at 10 nM after 72 hrs using propidium iodide staining by flow cytometry relative to control; format: functional; outline: as §1

`COc1ccc(C2CC(=O)N2c2cc(OC)c(OC)c(OC)c2)cc1O` (configuration not stated) was tested, and the pIC50 (MDA-MB-231 [1]) was 7.27, the Activity (MDA-MB-231 [2]) was 5.34% and the Activity (MDA-MB-231 [3]) was 29.3%. The Activity (MDA-MB-231 [4]) was 3.72%, the Activity (MDA-MB-231 [5]) was 21.24% and the Activity (MDA-MB-231 [6]) was 4.87%. For the same molecule, the Activity (MDA-MB-231 [7]) was 25.61%, the Activity (MDA-MB-231 [8]) was 63.1% and the Activity (MDA-MB-231 [9]) was 13.9%. For the same molecule, the Activity (MDA-MB-231 [10]) was 14.29%, the Activity (MDA-MB-231 [11]) was 3.85% and the Activity (MDA-MB-231 [12]) was 2.84%. For the same molecule, the Activity (MDA-MB-231 [13]) was 51.27%, the Activity (MDA-MB-231 [14]) was 3.55% and the Activity (MDA-MB-231 [15]) was 6.01%. It also gave an Activity (MDA-MB-231 [16]) of 27.25%, an Activity (MDA-MB-231 [17]) of 7.76% and an Activity (MDA-MB-231 [18]) of 46.49%. It also gave an Activity (MDA-MB-231 [19]) of 59.43%, an Activity (MCF7) of 9% and an Activity (MDA-MB-231 [20]) of 8.9%. It also gave an Activity (MDA-MB-231 [21]) of 4.31%, an Activity (MDA-MB-231 [22]) of 37.5% and an Activity (MDA-MB-231 [23]) of 18.95%. The Activity (MDA-MB-231 [24]) was 16%, the Activity (MDA-MB-231 [25]) was 17.68% and the Activity (MDA-MB-231 [26]) was 9.08%.
